What was measured:
[1] = Acute toxicity in BALB/c mouse assessed as effect on lung at 800 mg/kg, po measured on day 14 by H and E staining based light microscopic analysis; format: organism-based; details: in vivo
How it was run: (§1)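 Female and male BALB/c mice, 6-8 weeks old, dosed orally within 24 h at up to 400 mg/kg (free compound) or 800 mg/kg (nanocrystal). At the end of treatment, heart, liver, spleen, lung and kidney were sectioned, stained with H&E and imaged by light microscopy.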

[2] = Acute toxicity in BALB/c mouse assessed as effect on heart at 400 mg/kg, po measured on day 14 by H and E staining based light microscopic analysis; format: organism-based; details: in vivo; how it was run: as §1
[3] = Acute toxicity in BALB/c mouse assessed as effect on blood BILT level at 800 mg/kg, po measured on day 14; format: organism-based; details: in vivo
How it was run: (§2)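 BALB/c mice, female and male, 6-8 weeks old, given oral doses within 24 h, up to 400 mg/kg (free compound) or 800 mg/kg (nanocrystal formulation). Watched for body weight loss, diarrhea, anorexia, skin ulcer and toxic death. Serum biochemistry panel was run at the end of treatment.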

[4] = Acute toxicity in BALB/c mouse assessed as effect on blood CREA level at 800 mg/kg, po measured on day 14; format: organism-based; details: in vivo; how it was run: as §2
[5] = Toxicity in NOD-SCID nude mouse xenografted with human Raji cells assessed as death at 40 to 80 mg/kg/day, po administered 6 days a week for 3 weeks; format: organism-based; details: in vivo
How it was run: (§3)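 Mice, 6-7 weeks old, injected s.c. with 1×10^7 Raji cells in serum-free medium plus basement membrane matrix. At 100–200 mm3 tumours, randomised (n=6). Oral dosing 6 days/week for 3 weeks: 30 mg/kg/d free compound suspended in 5% NMP/95% PEG400, or 40 or 80 mg/kg/d nanocrystal. Body weight and tumour volume measured every 3 days.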

Raji [6] = assay: Antitumor activity against human Raji cells xenografted in NOD-SCID nude mouse assessed as tumor growth inhibition at 40 mg/kg/day, po administered 6 days a week for 3 weeks relative to control; format: functional; details: read-out: TGI
[7] = Acute toxicity in BALB/c mouse assessed as effect on blood GLU level at 800 mg/kg, po measured on day 14; format: organism-based; details: in vivo; how it was run: as §2
[8] = Acute toxicity in BALB/c mouse assessed as effect on blood TG level at 400 mg/kg, po measured on day 14; format: organism-based; details: in vivo; how it was run: as §2
[9] = Acute toxicity in BALB/c mouse assessed as effect on blood UA level at 800 mg/kg, po measured on day 14; format: organism-based; details: in vivo; how it was run: as §2
[10] = Acute toxicity in BALB/c mouse assessed as effect on blood UA level at 400 mg/kg, po measured on day 14; format: organism-based; details: in vivo; how it was run: as §2
[11] = Acute toxicity in BALB/c mouse assessed as effect on blood AST level at 400 mg/kg, po measured on day 14; format: organism-based; details: in vivo; how it was run: as §2
[12] = Acute toxicity in BALB/c mouse assessed as effect on spleen at 400 mg/kg, po measured on day 14 by H and E staining based light microscopic analysis; format: organism-based; details: in vivo; how it was run: as §1
[13] = Acute toxicity in BALB/c mouse assessed as effect on blood AST level at 800 mg/kg, po measured on day 14; format: organism-based; details: in vivo; how it was run: as §2
[14] = Acute toxicity in BALB/c mouse assessed as effect on blood LDLC level at 400 mg/kg, po measured on day 14; format: organism-based; details: in vivo; how it was run: as §2
[15] = Stability of the compound in pH 1 to 7.4 buffer assessed as decrease in compound concentration at 0.01 mg/ml measured up to 24 hrs by LC-MS analysis; format: physicochemical; details: read-out: Drug degradation
How it was run: (§4)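 Compound at 0.01 mg/mL final in buffer containing 10% acetonitrile at pH 1.0, 4.5, 6.6, 7.4 or 9.0. Held at 37 °C, sampled at 0, 2, 4, 6, 8, 10, 12 and 24 h. Remaining compound by LC-MS.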

[16] = Acute toxicity in BALB/c mouse assessed as effect on blood CREA level at 400 mg/kg, po measured on day 14; format: organism-based; details: in vivo; how it was run: as §2
[17] = Acute toxicity in BALB/c mouse assessed as effect on blood TP level at 400 mg/kg, po measured on day 14; format: organism-based; details: in vivo; how it was run: as §2
[18] = Acute toxicity in BALB/c mouse assessed as effect on blood ALB level at 400 mg/kg, po measured on day 14; format: organism-based; details: in vivo; how it was run: as §2
[19] = Stability of the compound in pH 9 buffer assessed as decrease in compound concentration at 0.01 mg/ml measured up to 24 hrs by LC-MS analysis; format: physicochemical; details: read-out: Drug degradation; how it was run: as §4
[20] = Acute toxicity in BALB/c mouse assessed as effect on blood CK level at 800 mg/kg, po measured on day 14; format: organism-based; details: in vivo; how it was run: as §2
[21] = Acute toxicity in BALB/c mouse assessed as effect on blood LDH level at 800 mg/kg, po measured on day 14; format: organism-based; details: in vivo; how it was run: as §2
[22] = Acute toxicity in BALB/c mouse assessed as effect on kidney at 800 mg/kg, po measured on day 14 by H and E staining based light microscopic analysis; format: organism-based; details: in vivo; how it was run: as §1
[23] = Toxicity in NOD-SCID nude mouse xenografted with human Raji cells assessed as death at 30 mg/kg/day, po administered 6 days a week for 3 weeks; format: organism-based; details: in vivo; how it was run: as §3
[24] = Toxicity in NOD-SCID nude mouse xenografted with human Raji cells assessed as dermatitis at 40 to 80 mg/kg/day, po administered 6 days a week for 3 weeks; format: organism-based; details: in vivo; how it was run: as §3
[25] = Toxicity in NOD-SCID nude mouse xenografted with human Raji cells assessed as effect on body weight at 30 mg/kg/day, po administered 6 days a week for 3 weeks and measured every 3 days; format: organism-based; details: in vivo; how it was run: as §3
[26] = Half life in human liver microsomes at 1 uM in presence of NADPH by LC-MS analysis; format: ADME, Microsome
How it was run: (§5)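 Compound at 1 μM with 0.5 mg/mL human, rat or mouse liver microsomes and 1 mM NADPH. Stopped with acetonitrile at 0, 5, 15, 30, 45, 60 and 90 min, centrifuged. Supernatant analysed by LC-MS/MS.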

[27] = Half life in mouse liver microsomes at 1 uM in presence of NADPH by LC-MS analysis; format: ADME, Microsome; how it was run: as §5
[28] = Acute toxicity in BALB/c mouse assessed as effect on blood ALP level at 800 mg/kg, po measured on day 14; format: organism-based; details: in vivo; how it was run: as §2
Raji [29] = assay: Induction of apoptosis in human Raji cells assessed as necrotic cells at 0.063 uM measured after 48 hrs by Annexin V-FITC staining based flow cytometry (reference value: 0.21 %); format: functional
A-375 = assay: Antiproliferative activity against human A375 cells assessed as reduction in cell viability measured after 48 hrs by MTT assay; format: functional, cell-based; details: Homo sapiens, A-375, 48 h
HeLa = assay: Antiproliferative activity against human HeLa cells assessed as reduction in cell viability measured after 48 hrs by MTT assay; format: functional, cell-based; details: Homo sapiens, HeLa, 48 h
[30] = Acute toxicity in BALB/c mouse assessed as effect on blood ALB level at 800 mg/kg, po measured on day 14; format: organism-based; details: in vivo; how it was run: as §2
K562 = assay: Antiproliferative activity against human K562 cells assessed as reduction in cell viability measured after 48 hrs by MTT assay; format: functional, cell-based; details: Homo sapiens, K562, 48 h

Compound: O=C1c2ccccc2C(=O)c2c1nnn2-c1cc(F)c(-c2ccccc2F)c(F)c1
- Activity [1]: Non-Toxic
- Activity [2]: Non-Toxic
- Activity [3]: Non-Toxic
- Activity [4]: Non-Toxic
- Activity [5]: Non-Toxic
- inhibition in vivo at 40 mg/kg/day (Raji [6]): 52%
- Activity [7]: Non-Toxic
- Activity [8]: Non-Toxic
- Activity [9]: Non-Toxic
- Activity [10]: Non-Toxic
- Activity [11]: Non-Toxic
- Activity [12]: Non-Toxic
- Activity [13]: Non-Toxic
- Activity [14]: Non-Toxic
- degraded at 24 h, 0.01 mg/ml [15]: 1.6 to 9%
- Activity [16]: Non-Toxic
- Activity [17]: Non-Toxic
- Activity [18]: Non-Toxic
- degraded at 24 h, 0.01 mg/ml [19]: 15%
- Activity [20]: Non-Toxic
- Activity [21]: Non-Toxic
- Activity [22]: Non-Toxic
- Activity [23]: Non-Toxic
- Activity [24]: Non-Toxic
- Activity [25]: Non-Toxic
- half-life at 1 µM ([26]; liver microsomes): 32 min
- t1/2 ([26]; microsomes, 1 µM): 63 min
- half-life at 1 µM ([27]; liver microsomes): 37 min
- t1/2 ([27]; microsomes, 1 µM): 50 min
- Activity [28]: Non-Toxic
- Activity (Raji [29]): 0.34%
- IC50 (A-375): 20 nM
- IC50 (HeLa): > 10000 nM
- Activity [30]: Non-Toxic
- IC50 (K562): 110 nM

Reference: ChEMBL document CHEMBL4616673 (J Med Chem, 2020)
